Experimental data: ChEMBL document CHEMBL1141130, “A novel selective GABA(A) alpha1 receptor agonist displaying sedative and anxiolytic-like properties in rodents” (J Med Chem, 2005)

Tests used:
[1] = Binding affinity for rat alpha-1 beta2/3 gamma2 GABA A / BzR receptor
In short: (§1)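 Recombinant rat αxβ2/3γ2 GABAA/benzodiazepine receptors expressed in HEK293 cells. Affinity measured by radioligand binding and reported as Ki. Values are means ± SEM from three independent experiments, each run in triplicate.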

[2] = Binding affinity for rat alpha2 beta2/3 gamma2 GABA-A/BzR receptor; in short: as §1
[3] = Binding affinity for rat alpha-3 beta2/3 gamma2 GABA-A/BzR receptor; in short: as §1
Rattus norvegicus [4] = experiment: Duration of loss of the righting reflex induced by ethanol at a dose of 30 mg/Kg when given per oral; n=8; assay type: functional, Mus musculus
[5] = Binding affinity for rat alpha-5 beta2/3 gamma2 GABA-A/BzR receptor; in short: as §1
Mus musculus [6] = experiment: Percent of mice not entering into the dark compartment in 120 s in 24 hr retention test at 0 hr treatment at a dose of 10 mg/Kg when given peroral […] avoidance test; n=10
Mus musculus [7] = experiment: Percent of mice not entering into the dark compartment in 120 s in 24 hr retention test at 0 hr treatment at a dose of 30 mg/Kg when given peroral […] avoidance test; n=10
Rattus norvegicus [8] = experiment: Duration of loss of the righting reflex induced by ethanol at a dose of 3 mg/Kg when given per oral; n=14; assay type: functional, Mus musculus
Rattus norvegicus [9] = experiment: Duration of loss of the righting reflex induced by ethanol at a dose of 1 mg/Kg when given per oral; n=12; assay type: functional, Mus musculus
Rattus norvegicus [10] = experiment: Duration of loss of the righting reflex induced by ethanol at a dose of 0.3 mg/Kg when given per oral; n=8; assay type: functional, Mus musculus

## Cc1ccc(-c2nn3ccc(C)nc3c2CC(=O)N(C)C)cc1
[1]
  Ki: 0.031 µM
[2]
  Ki: > 10 µM
[3]
  Ki: > 10 µM
Rattus norvegicus [4]
  Time: 104.9 min
[5]
  Ki: > 10 µM
Mus musculus [6]
  %: 40%
Mus musculus [7]
  %: 50%

## CN1C(=O)CN=C(c2ccccc2)c2cc(Cl)ccc21 [DIAZEPAM]
[2]
  Ki: 0.02 µM
Rattus norvegicus [8]
  Time: 149.5 min
Rattus norvegicus [9]
  Time: 129.3 min
Rattus norvegicus [10]
  Time: 127.4 min

## Cc1ccc(-c2nc3ccc(C)cn3c2CC(=O)N(C)C)cc1 [ZOLPIDEM]
[5]
  Ki: > 10 µM
Mus musculus [6]
  %: 50%
Mus musculus [7]
  %: 70%
